How the values were obtained:
[1] = target: Epidermal growth factor receptor (Homo sapiens, UniProt P00533)
[2] = target: T1, Receptor tyrosine-protein kinase erbB-2 (Homo sapiens, UniProt P04626); test: Inhibition of human recombinant cytoplasmic HER2 kinase expressed in Sf9 cells
NCI-N87 [3] = test: Antiproliferative activity against human N87 cells; assay type: functional, cell-based
HT-29 = test: Antiproliferative activity against human HT29 cells
Liver = test: Metabolic stability in mouse liver microsomes assessed as rate of metabolism per mg protein at 3 uM after 10 mins; assay type: ADME, Microsome
Procedure, shortened: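 Test compound at 3 µM incubated 10 min with mouse liver microsomes plus NADPH. Rate of metabolism expressed as nmol min⁻¹ mg protein⁻¹.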

[4] = target: Vascular endothelial growth factor receptor 2 (Homo sapiens, UniProt P35968); test: Inhibition of VEGFR2
Procedure, shortened: (§1)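 Kinase panel values are IC50s reported as the mean of at least three determinations, with variability around the mean under 15%.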

[5] = Antitumor activity against human GEO cells xenografted athymic mouse at 60 mg/kg, sc QD for 21 days; assay type: functional; details: po, 504 h, read-out: TGI, in the assay text read “po QD” for “sc QD”
Procedure, shortened: (§2)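 Tumor cells were implanted subcutaneously in athymic mice and staged to about 100 mg before dosing, with drug given orally. […] Probability was assessed for median tumor weight at the end of treatment.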

NCI-N87 [6] = test: Antitumor activity against human N87 cells xenografted athymic mouse at 60 mg/kg, sc QD for 14 days; assay type: functional; details: NCI-N87, po, 336 h, read-out: TGI, in the assay text read “po QD” for “sc QD”
Procedure, shortened: as §2

[7] = Antitumor activity against human GEO cells xenografted athymic mouse at 30 mg/kg, sc QD for 21 days; assay type: functional; details: po, 504 h, read-out: TGI, in the assay text read “po QD” for “sc QD”
Procedure, shortened: as §2

A2780 = test: Antiproliferative activity against human A2780 cells; assay type: functional, cell-based
Mus musculus [8] = test: AUC in BALB/C mouse at 50 mg/kg, po after 4 hrs; assay type: ADME, organism-based, Plasma; design: time < 4 hr, dose 50 mg/kg, route oral; details: in vivo
Procedure, shortened: (§3)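 Single oral 50 mg/kg dose in male Balb/C mice. AUC taken over 4 h, and plasma concentration measured at 4 h.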

[9] = Permeability across Caco-2 cell membrane; assay type: ADME, cell-based; details: human, read-out: permeability
[10] = target: Hepatocyte growth factor receptor (Homo sapiens, UniProt P08581); test: Inhibition of Met kinase
Chain of Hepatocyte growth factor receptor (P08581 whole entry): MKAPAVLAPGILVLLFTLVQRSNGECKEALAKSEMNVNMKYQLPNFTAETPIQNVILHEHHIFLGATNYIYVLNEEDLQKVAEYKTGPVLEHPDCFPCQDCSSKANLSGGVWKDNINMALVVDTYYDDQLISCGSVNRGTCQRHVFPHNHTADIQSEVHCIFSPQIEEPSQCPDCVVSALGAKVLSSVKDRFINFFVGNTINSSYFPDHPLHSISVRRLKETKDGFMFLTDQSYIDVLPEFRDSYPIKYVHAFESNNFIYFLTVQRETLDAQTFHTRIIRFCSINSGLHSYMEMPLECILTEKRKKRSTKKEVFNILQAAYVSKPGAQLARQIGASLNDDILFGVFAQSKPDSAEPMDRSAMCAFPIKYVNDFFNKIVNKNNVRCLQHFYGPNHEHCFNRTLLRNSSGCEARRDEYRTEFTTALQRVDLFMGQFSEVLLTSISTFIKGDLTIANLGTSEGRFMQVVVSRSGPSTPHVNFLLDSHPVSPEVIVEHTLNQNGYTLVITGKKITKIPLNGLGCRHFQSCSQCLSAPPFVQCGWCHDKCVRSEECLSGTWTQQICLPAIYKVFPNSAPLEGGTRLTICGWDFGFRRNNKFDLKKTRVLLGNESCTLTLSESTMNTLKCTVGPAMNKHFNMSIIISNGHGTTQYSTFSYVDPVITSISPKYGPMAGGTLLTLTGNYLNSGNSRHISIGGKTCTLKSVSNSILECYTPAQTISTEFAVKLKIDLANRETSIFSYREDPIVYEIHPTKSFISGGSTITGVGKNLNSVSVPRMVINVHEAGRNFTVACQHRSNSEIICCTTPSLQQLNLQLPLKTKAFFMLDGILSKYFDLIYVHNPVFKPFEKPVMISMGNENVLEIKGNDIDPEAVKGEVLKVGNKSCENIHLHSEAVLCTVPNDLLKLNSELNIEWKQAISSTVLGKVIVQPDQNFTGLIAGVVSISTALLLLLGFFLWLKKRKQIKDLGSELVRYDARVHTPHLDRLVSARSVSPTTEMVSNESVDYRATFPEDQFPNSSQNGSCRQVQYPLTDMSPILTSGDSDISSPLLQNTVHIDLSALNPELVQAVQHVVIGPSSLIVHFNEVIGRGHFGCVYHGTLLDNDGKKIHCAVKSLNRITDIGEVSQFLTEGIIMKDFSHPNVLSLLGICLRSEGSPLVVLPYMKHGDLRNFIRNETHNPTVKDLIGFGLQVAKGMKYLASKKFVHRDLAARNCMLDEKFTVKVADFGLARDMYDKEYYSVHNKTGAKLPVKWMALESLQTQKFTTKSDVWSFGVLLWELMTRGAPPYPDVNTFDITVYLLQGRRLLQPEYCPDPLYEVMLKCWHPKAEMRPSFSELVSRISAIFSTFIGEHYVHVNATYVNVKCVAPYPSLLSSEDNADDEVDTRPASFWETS
Procedure, shortened: as §1

MAP kinase p38 = MAP kinase p38 (Homo sapiens, UniProt O15264+Q15759+Q16539+P53778); test: Inhibition of p38 kinase; assay type: protein assay
Procedure, shortened: as §1

[11] = Fraction unbound (%) ligand in mouse serum at 10 uM by equilibrium dialysis; assay type: ADME, cell-free, Plasma
[12] = Plasma concentration in BALB/C mouse at 50 mg/kg, po after 4 hrs; assay type: ADME, organism-based; design: dose 50 mg/kg, route oral
Procedure, shortened: as §3

NCI-N87 [13] = test: Antitumor activity against human N87 cells xenografted athymic mouse at 120 mg/kg, sc QD for 14 days; assay type: functional; details: NCI-N87, po, 336 h, read-out: TGI, in the assay text read “po QD” for “sc QD”
Procedure, shortened: as §2

[14] = Antitumor activity against human GEO cells xenografted athymic mouse at 240 mg/kg, sc QD for 21 days; assay type: functional; details: po, 504 h, read-out: TGI, in the assay text read “po QD” for “sc QD”
Procedure, shortened: as §2

NCI-N87 [15] = test: Antitumor activity against human N87 cells xenografted athymic mouse at 240 mg/kg, sc QD for 14 days; assay type: functional; details: NCI-N87, po, 336 h, read-out: TGI, in the assay text read “po QD” for “sc QD”
Procedure, shortened: as §2

Mus musculus [16] = test: Toxicity in mouse at 240 mg/kg, po; details: in vivo
Mus musculus [17] = test: Toxicity in mouse assessed as wieght loss at 240 mg/kg, po; details: in vivo
NCI-N87 [18] = test: Antitumor activity against human N87 cells xenografted athymic mouse at 30 mg/kg, sc QD for 14 days; assay type: functional; details: NCI-N87, po, 336 h, read-out: TGI, in the assay text read “po QD” for “sc QD”
Procedure, shortened: as §2

[19] = Antitumor activity against human GEO cells xenografted athymic mouse at 120 mg/kg, sc QD for 21 days; assay type: functional; details: po, 504 h, read-out: TGI, in the assay text read “po QD” for “sc QD”
Procedure, shortened: as §2

[20] = target: Tyrosine-protein kinase Lck (Homo sapiens, UniProt P06239); test: Inhibition of LCK kinase
Chain of Tyrosine-protein kinase Lck (P06239 whole entry): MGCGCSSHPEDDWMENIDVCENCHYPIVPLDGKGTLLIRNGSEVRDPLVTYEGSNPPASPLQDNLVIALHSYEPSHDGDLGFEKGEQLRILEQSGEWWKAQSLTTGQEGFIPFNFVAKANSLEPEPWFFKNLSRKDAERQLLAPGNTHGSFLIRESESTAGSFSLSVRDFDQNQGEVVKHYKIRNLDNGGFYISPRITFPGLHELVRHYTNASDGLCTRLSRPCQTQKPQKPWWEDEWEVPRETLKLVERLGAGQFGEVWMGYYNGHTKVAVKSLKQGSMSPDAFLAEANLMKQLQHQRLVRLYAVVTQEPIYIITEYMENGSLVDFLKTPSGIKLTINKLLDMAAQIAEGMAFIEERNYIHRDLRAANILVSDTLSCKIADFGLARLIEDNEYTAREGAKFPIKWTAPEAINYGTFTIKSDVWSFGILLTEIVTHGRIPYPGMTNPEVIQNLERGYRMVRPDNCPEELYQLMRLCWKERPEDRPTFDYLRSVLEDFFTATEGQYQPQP
Procedure, shortened: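 IC50 is the mean of at least three determinations, with variability around the mean below 15%.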

[21] = Inhibition of PKA; design: species or system Homo sapiens
Procedure, shortened: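 IC50 values are means of at least three determinations, with variability around the mean under 15%.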

[22] = target: T1, Receptor tyrosine-protein kinase erbB-2; test: Inhibition of HER2 phosphorylation in human N87 cells; assay type: cell-based; details: NCI-N87
Procedure, shortened: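 N87 human gastric carcinoma cells, which overexpress EGFR and HER2, were exposed to a range of compound concentrations for 1 h. Cell lysates were then Western blotted with anti-phosphotyrosine and anti-HER2 antibodies to follow HER2 phosphorylation.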

T1 sequence (P04626 whole entry): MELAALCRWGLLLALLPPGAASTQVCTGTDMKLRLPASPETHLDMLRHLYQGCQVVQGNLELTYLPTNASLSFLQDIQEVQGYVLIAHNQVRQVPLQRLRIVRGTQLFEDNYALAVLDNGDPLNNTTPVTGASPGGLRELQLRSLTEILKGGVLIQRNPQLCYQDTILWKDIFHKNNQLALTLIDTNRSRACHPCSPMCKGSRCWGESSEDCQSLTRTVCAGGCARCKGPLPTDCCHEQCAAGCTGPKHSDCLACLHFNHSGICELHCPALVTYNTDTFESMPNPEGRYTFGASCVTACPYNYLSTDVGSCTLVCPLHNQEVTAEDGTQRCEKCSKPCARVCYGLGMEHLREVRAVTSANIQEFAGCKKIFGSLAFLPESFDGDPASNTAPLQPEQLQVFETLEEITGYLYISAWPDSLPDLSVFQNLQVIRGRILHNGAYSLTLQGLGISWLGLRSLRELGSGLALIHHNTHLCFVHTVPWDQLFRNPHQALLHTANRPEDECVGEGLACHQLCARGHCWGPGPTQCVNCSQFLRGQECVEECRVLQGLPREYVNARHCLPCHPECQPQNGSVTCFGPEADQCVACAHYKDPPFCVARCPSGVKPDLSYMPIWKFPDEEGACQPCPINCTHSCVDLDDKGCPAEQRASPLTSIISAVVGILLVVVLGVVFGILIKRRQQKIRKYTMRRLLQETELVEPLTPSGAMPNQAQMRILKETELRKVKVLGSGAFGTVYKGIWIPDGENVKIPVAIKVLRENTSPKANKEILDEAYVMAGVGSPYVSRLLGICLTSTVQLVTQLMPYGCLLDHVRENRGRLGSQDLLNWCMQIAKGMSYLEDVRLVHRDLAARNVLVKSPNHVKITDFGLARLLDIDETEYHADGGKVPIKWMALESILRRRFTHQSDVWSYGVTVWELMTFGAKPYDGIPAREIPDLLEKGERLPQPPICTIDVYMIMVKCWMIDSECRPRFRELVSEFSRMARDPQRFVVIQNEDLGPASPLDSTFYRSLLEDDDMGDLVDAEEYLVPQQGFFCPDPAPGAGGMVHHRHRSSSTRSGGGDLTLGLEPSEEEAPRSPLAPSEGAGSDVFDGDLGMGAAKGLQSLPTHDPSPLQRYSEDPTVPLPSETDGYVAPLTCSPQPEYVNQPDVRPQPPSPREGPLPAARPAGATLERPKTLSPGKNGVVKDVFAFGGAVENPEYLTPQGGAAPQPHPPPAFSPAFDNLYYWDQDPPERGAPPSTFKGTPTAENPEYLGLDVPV
Chain of Epidermal growth factor receptor (P00533 whole entry): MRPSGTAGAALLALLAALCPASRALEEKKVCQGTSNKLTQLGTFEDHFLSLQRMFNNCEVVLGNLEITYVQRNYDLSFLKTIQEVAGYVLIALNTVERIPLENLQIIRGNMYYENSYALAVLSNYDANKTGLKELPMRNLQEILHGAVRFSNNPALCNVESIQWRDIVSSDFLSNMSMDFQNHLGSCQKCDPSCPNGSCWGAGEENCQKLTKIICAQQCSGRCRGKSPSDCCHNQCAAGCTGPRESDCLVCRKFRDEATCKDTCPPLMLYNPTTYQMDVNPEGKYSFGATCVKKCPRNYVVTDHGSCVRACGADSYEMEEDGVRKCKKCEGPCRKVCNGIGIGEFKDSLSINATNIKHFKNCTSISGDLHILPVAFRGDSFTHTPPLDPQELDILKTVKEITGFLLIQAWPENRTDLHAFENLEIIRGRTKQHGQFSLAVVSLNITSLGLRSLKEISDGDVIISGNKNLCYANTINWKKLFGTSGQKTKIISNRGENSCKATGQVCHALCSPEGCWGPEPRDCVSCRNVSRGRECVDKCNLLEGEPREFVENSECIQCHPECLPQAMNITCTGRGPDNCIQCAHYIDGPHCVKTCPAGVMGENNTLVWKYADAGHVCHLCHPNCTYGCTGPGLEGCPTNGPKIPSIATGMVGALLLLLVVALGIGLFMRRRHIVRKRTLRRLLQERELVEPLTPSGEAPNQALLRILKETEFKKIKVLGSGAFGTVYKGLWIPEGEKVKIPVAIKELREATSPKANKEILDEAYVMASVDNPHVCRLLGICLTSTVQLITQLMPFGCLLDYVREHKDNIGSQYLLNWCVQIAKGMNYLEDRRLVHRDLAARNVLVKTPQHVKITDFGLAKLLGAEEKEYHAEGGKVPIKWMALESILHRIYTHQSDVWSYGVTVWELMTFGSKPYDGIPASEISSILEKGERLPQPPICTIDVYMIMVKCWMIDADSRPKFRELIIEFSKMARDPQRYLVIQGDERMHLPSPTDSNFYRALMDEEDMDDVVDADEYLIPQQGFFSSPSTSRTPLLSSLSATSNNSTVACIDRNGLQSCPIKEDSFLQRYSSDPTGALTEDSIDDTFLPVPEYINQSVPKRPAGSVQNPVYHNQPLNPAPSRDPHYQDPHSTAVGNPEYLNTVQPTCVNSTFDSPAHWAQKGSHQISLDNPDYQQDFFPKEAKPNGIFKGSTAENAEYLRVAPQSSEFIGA

## Cc1ccn2ncnc(Nc3ccc4c(cnn4Cc4cccnc4)c3)c12
[1]
  IC50: 1800 nM
[2]
  IC50: 250 nM

## OCc1ccn2ncnc(Nc3ccc4c(cnn4Cc4cccc(F)c4)c3)c12
[1]
  IC50: 120 nM
[2]
  IC50: 110 nM
NCI-N87 [3]
  IC50: 7400 nM
HT-29
  IC50: > 10000 nM

## Cc1ccn2ncnc(Nc3ccc4c(cnn4Cc4cccc(F)c4)c3)c12
[1]
  IC50: 81 nM
[2]
  IC50: 88 nM
NCI-N87 [3]
  IC50: 380 nM
HT-29
  IC50: > 10000 nM
Liver
  Stability: 0.14 nmol/min/mg

## c1cncc(Cn2ncc3cc(Nc4ncnn5ccc(COC[C@@H]6CNCCO6)c45)ccc32)c1
[1]
  IC50: 810 nM
[2]
  IC50: 410 nM
NCI-N87 [3]
  IC50: 550 nM

## COC(=O)COCc1ccn2ncnc(Nc3ccc4c(cnn4Cc4cccc(F)c4)c3)c12
[1]
  IC50: 460 nM
[2]
  IC50: 280 nM
NCI-N87 [3]
  IC50: 1700 nM

## C[C@H](c1cccc(F)c1)n1ncc2cc(Nc3ncnn4ccc(COC[C@@H]5CNCCO5)c34)ccc21
[1]
  IC50: 68 nM
[2]
  IC50: 41 nM
NCI-N87 [3]
  IC50: 130 nM

## COCc1ccn2ncnc(Nc3ccc4c(cnn4Cc4cccc(F)c4)c3)c12
[1]
  IC50: 340 nM
[2]
  IC50: 420 nM
Liver
  Stability: 0.24 nmol/min/mg

## COCCOCc1ccn2ncnc(Nc3ccc4c(cnn4Cc4cccc(F)c4)c3)c12
[2]
  IC50: 420 nM

## Cc1ccn2ncnc(Nc3ccc4c(cnn4Cc4ccccn4)c3)c12
[1]
  IC50: 200 nM
[2]
  IC50: 310 nM

## c1ccc(Cn2ncc3cc(Nc4ncnn5ccc(COC[C@@H]6CNCCO6)c45)ccc32)nc1
[1]
  IC50: 500 nM
[2]
  IC50: 380 nM
NCI-N87 [3]
  IC50: 240 nM

## NCCCCOCc1ccn2ncnc(Nc3ccc4c(cnn4Cc4cccc(F)c4)c3)c12
[1]
  IC50: 160 nM
[2]
  IC50: 130 nM

## C[C@H](c1ccccc1)n1ncc2cc(Nc3ncnn4ccc(COC[C@@H]5CNCCO5)c34)ccc21
[1]
  IC50: 120 nM
[2]
  IC50: 130 nM
NCI-N87 [3]
  IC50: 660 nM

## Cc1ccn2ncnc(Nc3ccc(F)c(Cl)c3)c12
[2]
  IC50: > 1000 nM

## COc1cn2ncnc(Nc3ccc4c(cnn4Cc4cccc(F)c4)c3)c2c1COC[C@@H]1CNCCO1
[1]
  IC50: 430 nM
[2]
  IC50: 250 nM
NCI-N87 [3]
  IC50: 3400 nM

## Cc1ccn2ncnc(Nc3ccc4[nH]ncc4c3)c12
[1]
  IC50: 210 nM
[2]
  IC50: > 1000 nM

## Fc1cccc(Cn2ncc3cc(Nc4ncnn5ccc(COC[C@@H]6CNCCO6)c45)ccc32)c1
[4]
  IC50: > 10000 nM
[5]
  inhibition in vivo at 60 mg/kg: 55%
NCI-N87 [6]
  inhibition in vivo at 60 mg/kg: 51%
[7]
  inhibition in vivo at 30 mg/kg: 21%
A2780
  IC50: 8700 nM
Mus musculus [8]
  AUC: 29 µM·h
[1]
  IC50: 61 nM
[9]
  Papp: 6.4 ×10⁻⁶ cm/s
[10]
  IC50: 6500 nM
[2]
  IC50: 55 nM
MAP kinase p38
  IC50: > 50000 nM
[11]
  fraction unbound at 10 µM: 0.026
[12]
  concentration at 4 h: 5.8 µM
NCI-N87 [3]
  IC50: 83 nM
NCI-N87 [13]
  inhibition in vivo at 120 mg/kg: 70%
[14]
  inhibition in vivo at 240 mg/kg: 91%
NCI-N87 [15]
  inhibition in vivo at 240 mg/kg: 111%
Mus musculus [16]
  Activity: Non-toxic
Mus musculus [17]
  Activity: Non-toxic
NCI-N87 [18]
  inhibition in vivo at 30 mg/kg: 28%
Liver
  Stability: 0.07 nmol/min/mg
[19]
  inhibition in vivo at 120 mg/kg: 71%
[20]
  IC50: > 5000 nM
[21]
  IC50: > 50000 nM
[22]
  Activity: Dose-dependent effect

## Fc1cccc(Cn2ncc3cc(Nc4ncnn5ccc(COCC6CCNCC6)c45)ccc32)c1
A2780
  IC50: 4900 nM
[1]
  IC50: 130 nM
[2]
  IC50: 120 nM
NCI-N87 [3]
  IC50: 720 nM

## Fc1cccc(Cn2ncc3cc(Nc4ncnn5ccc(COC[C@H]6CNCCO6)c45)ccc32)c1
A2780
  IC50: > 10000 nM
[1]
  IC50: 83 nM
[2]
  IC50: 60 nM
NCI-N87 [3]
  IC50: 130 nM

## CN(C)CCCOCc1ccn2ncnc(Nc3ccc4c(cnn4Cc4cccc(F)c4)c3)c12
[1]
  IC50: 620 nM
[2]
  IC50: 560 nM
Liver
  Stability: 0.12 nmol/min/mg

## Fc1cccc(Cn2ncc3cc(Nc4ncnn5ccc(COC[C@@H]6COCCN6)c45)ccc32)c1
A2780
  IC50: > 10000 nM
[1]
  IC50: 640 nM
[2]
  IC50: 590 nM
NCI-N87 [3]
  IC50: 3000 nM

## Fc1cccc(Cn2ncc3cc(Nc4ncnn5ccc(COC6CCNCC6)c45)ccc32)c1
A2780
  IC50: 6000 nM
[1]
  IC50: 73 nM
[2]
  IC50: 70 nM
NCI-N87 [3]
  IC50: 330 nM
Liver
  Stability: 0.02 nmol/min/mg

## NCCCOCc1ccn2ncnc(Nc3ccc4c(cnn4Cc4cccc(F)c4)c3)c12
A2780
  IC50: 7400 nM
[1]
  IC50: 64 nM
[2]
  IC50: 60 nM
NCI-N87 [3]
  IC50: 640 nM
Liver
  Stability: 0.01 nmol/min/mg

## Fc1cccc(Cn2ncc3cc(Nc4ncnn5ccc(COCC6CNCCOC6)c45)ccc32)c1 (stereo not drawn)
A2780
  IC50: > 10000 nM
[1]
  IC50: 210 nM
[2]
  IC50: 140 nM
NCI-N87 [3]
  IC50: 2000 nM

## C[C@@H](c1cccc(F)c1)n1ncc2cc(Nc3ncnn4ccc(COC[C@@H]5CNCCO5)c34)ccc21
[1]
  IC50: 400 nM
[2]
  IC50: 510 nM

## O=C(O)COCc1ccn2ncnc(Nc3ccc4c(cnn4Cc4cccc(F)c4)c3)c12
A2780
  IC50: > 10000 nM
[1]
  IC50: 30 nM
[2]
  IC50: 18 nM
NCI-N87 [3]
  IC50: > 10000 nM

## Fc1cccc(COc2ccc(Nc3ncnn4ccc(COC[C@@H]5CNCCO5)c34)cc2Cl)c1
NCI-N87 [3]
  IC50: 610 nM

## NCCOCc1ccn2ncnc(Nc3ccc4c(cnn4Cc4cccc(F)c4)c3)c12
A2780
  IC50: 8300 nM
NCI-N87 [3]
  IC50: 1700 nM

## Cc1ccn2ncnc(Nc3ccc(OCc4cccc(F)c4)c(Cl)c3)c12
[1]
  IC50: 250 nM
[2]
  IC50: 430 nM

## Cc1ccn2ncnc(Nc3ccc4c(cnn4Cc4ccccc4)c3)c12
[1]
  IC50: 86 nM
[2]
  IC50: 110 nM

## NC(=O)COCc1ccn2ncnc(Nc3ccc4c(cnn4Cc4cccc(F)c4)c3)c12
A2780
  IC50: > 10000 nM
[1]
  IC50: 140 nM
[2]
  IC50: 110 nM
NCI-N87 [3]
  IC50: 1700 nM

## Fc1cccc(Cn2ncc3cc(Nc4ncnn5ccc(COC[C@H]6CCCNC6)c45)ccc32)c1
A2780
  IC50: 7400 nM
[1]
  IC50: 190 nM
[2]
  IC50: 170 nM
NCI-N87 [3]
  IC50: 980 nM

## C[C@@H](c1ccccc1)n1ncc2cc(Nc3ncnn4ccc(COC[C@@H]5CNCCO5)c34)ccc21
[1]
  IC50: 690 nM
[2]
  IC50: 850 nM
NCI-N87 [3]
  IC50: 2200 nM

Reference: ChEMBL document CHEMBL1139130, “New C-5 substituted pyrrolotriazine dual inhibitors of EGFR and HER2 protein tyrosine kinases” (Bioorg Med Chem Lett, 2007)
